We go through 97 compounds from ChEMBL document CHEMBL4513216, “Probing the Open Global Health Chemical Diversity Library for Multistage-Active Starting Points for Next-Generation Antimalarials” (ACS Infect Dis, 2020).

A short description of the data set: Toxicity liver stage against HepG2, at 10uM. In kind it is cell-based. Further details: test concentration 10 uM, cell line HepG2-A16-CD81EGFP. The following applies: human, HepG2-A16-CD81EGFP cells; read-out: INHIBITION
The procedure, abridged:
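Uninfected HepG2-A16-CD81EGFP cells, 3 × 10^3 per well, 1536-well, plated on prespotted compound at 10 μM final, parasite-free screening media added to match infected plates; puromycin 10 μM positive, DMSO 0.5% negative; run in parallel with 48 h PbLuc assay at 37 °C, 5% CO2; viability by CellTiter-Glo luminescence, normalized to controls.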

Consider `COc1cccc2c1OCC(NC(=O)NCCC(N)=O)C2` (configuration not stated), for which the cytotoxicity at 10 µM was -1.38%.

Consider `CNC(=O)CN1CCCC12CCN(C(=O)c1ccoc1)CC2`, for which the cytotoxicity at 10 µM amounted to 6.53%.

In the case of `CN(C)C(=O)N1CC[C@@H](O)[C@@H]1Cc1cnn(C)c1`, the cytotoxicity at 10 µM turned out to be 7.02%.

Take `Cc1cc(C)c(CNC(=O)N2CCN(c3ccccn3)CC2)c(=O)[nH]1`: the cytotoxicity at 10 µM is -9.95%.

Take `O=C(c1ccc2c(c1)OCO2)N1CCN(c2cnccn2)CC1`: the cytotoxicity at 10 µM is -7.1%.

Regarding `CCc1ncc(C(=O)N(C)C2Cc3ccccc3C2)cn1`, the cytotoxicity at 10 µM was -1.05%.

Regarding `O=C1NCCN(Cc2cccnc2)C1CC(=O)N1CCc2n[nH]cc2C1` (configuration not stated), the cytotoxicity at 10 µM was -4.05%.

`CN1CCN(C(=O)c2nc3c(o2)CN(C(=O)c2cccnc2)C3)CC1`: the cytotoxicity at 10 µM was -7.06%.

As to `CSc1ccc(CNC2CCN(CCc3ccncc3)CC2)cc1`, the cytotoxicity at 10 µM was -8.14%.

As for `COc1ncccc1CNC(=O)Nc1cc(C)nn1C`, the cytotoxicity at 10 µM is -5.13%.

On to `CC(C)N(CC(N)=O)CC(=O)NCCc1c(F)cccc1F`, for which the cytotoxicity at 10 µM was -4.97%.

For `Cc1cc(C(N)=O)ccc1NC(=O)c1nc(N2CCCCC2)ncc1Cl`, the cytotoxicity at 10 µM is -13.9%.

`Cn1c(C(=O)NS(C)(=O)=O)ccc1-c1ccccc1`: the cytotoxicity at 10 µM is -6.85%.

For `CCN1CCCC(C)(C(=O)NCCc2n[nH]c(=O)[nH]2)C1` (configuration not stated), the cytotoxicity at 10 µM is -1.76%.

As to `COc1ccc(CN2CCCC(Cn3nc(C)nc3C)C2)cc1F` (configuration not stated), the cytotoxicity at 10 µM was -0.409%.

In the case of `COC(=O)[C@@H]1C[C@@H](O)CN1Cc1ccn(-c2ccc(F)cc2)n1`, the cytotoxicity at 10 µM is -5.17%.

For `c1csc(-c2cc(CN3CCN(c4nccs4)CC3)no2)c1`, the cytotoxicity at 10 µM is 13.2%.

Turning to `Cc1ccccc1CCCN(C)S(C)(=O)=O`, the cytotoxicity at 10 µM is 5.41%.

Turning to `Cc1ccc(-c2nccn2-c2ccc(OC3CCN(C)CC3)cc2)o1`, the cytotoxicity at 10 µM is -10.4%.

For the compound `NC(=O)C1CN(C(=O)C2(c3ccc(F)cc3F)CCCC2)CCO1` (configuration not stated), the cytotoxicity at 10 µM is -5.92%.

For the compound `CCn1ncc2c1C(COC)CN(Cc1ccc(F)cc1)C2` (configuration not stated), the cytotoxicity at 10 µM worked out at 12.4%.

As to `c1cn(Cc2nnc(C3CCN(c4nccs4)CC3)n2C2CC2)cn1`, the cytotoxicity at 10 µM was -7.6%.

Turning to `Cc1nn(C)cc1-c1cncn1CCc1ccc2c(c1)OCCO2`, the cytotoxicity at 10 µM is 11.5%.

As for `c1csc(CN2CCCn3cnc(CN4CCCC4)c3C2)c1`, the cytotoxicity at 10 µM is -72.7%.

On to `CCN(CCC(=O)OC)C(=O)c1cccc(Cn2nc(C)cc2C)c1`, for which the cytotoxicity at 10 µM is 7.59%.

Turning to `Cc1cc(N2CCCC(N(C)C)C2)n2nc(C)cc2n1` (configuration not stated), the cytotoxicity at 10 µM is -53.5%.

With `O=C(NCC1OCCc2cn(CC3CCOCC3)nc21)c1ccncc1` (configuration not stated), the cytotoxicity at 10 µM is -78%.

On to `CC[C@@H](CO)NC(=O)c1coc(COc2ccc(OC)cc2)n1`, for which the cytotoxicity at 10 µM stood at 15%.

With `CNc1ncc(-c2csc(NC(=O)C[C@H]3COCCN3)n2)cn1`, the cytotoxicity at 10 µM is -11.9%.

`COc1ncccc1C(=O)N1CC[C@H]2C[C@@H](C)O[C@@H]2C1`: the cytotoxicity at 10 µM is -7.63%.

In the case of `CC(OCC1CC1)C(=O)NCc1ccc(Cn2ccnc2)cc1` (configuration not stated), the cytotoxicity at 10 µM turned out to be 15.6%.

As to `CC(C)Oc1cc(N2CCC(N3CCC(O)CC3)CC2)nc(N)n1`, the cytotoxicity at 10 µM was -12.2%.

Regarding `Cc1nn(C)c2cnn(Cc3ccc(C(=O)NC4CC4)cc3)c12`, the cytotoxicity at 10 µM amounted to 6.42%.

Turning to `Cc1cccc(Oc2ccccc2CNC(=O)C2CCNC(=O)C2)c1` (configuration not stated), the cytotoxicity at 10 µM came out at 3.6%.

Turning to `NC1CC(C(F)(F)F)=NC=C1c1ccccc1` (configuration not stated), the cytotoxicity at 10 µM is -9.16%.

On to `Cc1noc(Cl)c1CCC(=O)N1CCN(c2ccccc2)CC1`, for which the cytotoxicity at 10 µM was -1.37%.

Turning to `CCc1n[nH]c(C2CN(C(=O)c3cnc(C)cn3)CCO2)n1` (configuration not stated), the cytotoxicity at 10 µM was -2.9%.

Regarding `CN(Cc1cccnc1)C1CC2(CCN(C(=O)c3ccnnc3)CC2)C1`, the cytotoxicity at 10 µM was determined as 5.41%.

On to `Cc1nnc2n1CCN(CCOc1ccc(C(C)(C)C)cc1)C2`, for which the cytotoxicity at 10 µM is -17.1%.

Take `CCc1ncc2c(n1)CN(c1cc(NC3CC3)nc(N)n1)C2`: the cytotoxicity at 10 µM was 5.75%.

For the compound `Cc1ccc(CNC2CCCN(Cc3noc(C4CC4)n3)C2)s1` (configuration not stated), the cytotoxicity at 10 µM was -6.01%.

For the compound `CN(Cc1cccs1)c1nc2c(cnn2C(C)(C)C)c(=O)[nH]1`, the cytotoxicity at 10 µM was found to be 9.75%.

On to `CCOc1ccc2ccccc2c1CNCC1CCS(=O)(=O)C1` (configuration not stated), for which the cytotoxicity at 10 µM was -3.4%.

`O=C([C@H]1CN(Cc2nccs2)C[C@H]2OCC[C@@H]12)N1CCCCO1`: the cytotoxicity at 10 µM is -111%.

As for `COC(=O)N1CCC(Nc2cccc(F)c2C(C)=O)CC1`, the cytotoxicity at 10 µM was 12.7%.

As for `N#Cc1ccc(CNCCS(=O)(=O)N2CCc3ccccc32)cc1`, the cytotoxicity at 10 µM was -4.11%.

Turning to `CCOC(CC)C(=O)NCc1cccc(N2CCCCC2=O)c1` (configuration not stated), the cytotoxicity at 10 µM is 5.12%.

As to `Cc1nn(C)c2nc(N3CCCCC3c3nccs3)sc12` (configuration not stated), the cytotoxicity at 10 µM stood at 10.2%.

Consider `CC1(C)CCN(S(=O)(=O)N2CCCC(c3cccc(C(=O)O)c3)C2)CC1` (configuration not stated), for which the cytotoxicity at 10 µM was -0.879%.

As for `COC(=O)NCC(=O)N1CCC(c2nc3cc(F)ccc3[nH]2)CC1`, the cytotoxicity at 10 µM turned out to be 3.67%.

Take `CCC(Oc1ccc(N(C)S(C)(=O)=O)cc1)C(N)=O` (configuration not stated): the cytotoxicity at 10 µM is -4.18%.

As to `CC(C)C(=O)N1CCc2c(CN(C)Cc3ccco3)cncc2C1`, the cytotoxicity at 10 µM is -5.69%.

For `CSc1ccc(-c2nc(CN3CCC(NC(C)=O)CC3)c(C)o2)cc1`, the cytotoxicity at 10 µM is -2.76%.

Take `O=C(c1ccccn1)N1CCN(c2ccc(-n3cccc3)nn2)CC1`: the cytotoxicity at 10 µM was -13.7%.

As to `COCCN1C(=O)CCC12CCN(C(=O)CC1CC1)CC2`, the cytotoxicity at 10 µM came to 3.73%.

On to `CN(C)C(=O)N1CCN(c2ccc(Cl)nn2)C(=O)C1`, for which the cytotoxicity at 10 µM was determined as 9.1%.

In the case of `Cn1cc(CNC(=O)c2cc3c(s2)CCCCC3)cn1`, the cytotoxicity at 10 µM is -12%.

Take `CC(c1cccnc1)N(C)Cc1ccccn1` (configuration not stated): the cytotoxicity at 10 µM is 0.423%.

With `CCCNC(=O)NCc1cccnc1OC`, the cytotoxicity at 10 µM is 4.6%.

Regarding `Cc1noc(C)c1CN1CCCC2(C1)CN(c1nncs1)CCO2` (configuration not stated), the cytotoxicity at 10 µM was found to be 0.922%.

Turning to `O=C(O)c1cnc(N2CCC(O)CC2)nc1COc1ccc(F)cc1`, the cytotoxicity at 10 µM was -7.52%.

Consider `Cc1nccn1[C@@H]1CC[C@@H](NC(=O)CCCn2cccn2)[C@H]1O`, for which the cytotoxicity at 10 µM was -6.28%.

Consider `COc1ccc(OC)c(Sc2ncccc2C(=O)NCCSC)c1`, for which the cytotoxicity at 10 µM came out at 20.7%.

For the compound `Cc1cnn(CC2CCCCN2C(=O)c2sccc2C#N)c1` (configuration not stated), the cytotoxicity at 10 µM turned out to be 0.185%.

`O=C(c1ccncc1F)N1CCCC1c1nc(-c2ccccc2)n[nH]1` (configuration not stated): the cytotoxicity at 10 µM was found to be 1.34%.

Take `Cc1nc2c(c(=O)n1C)CCN(Cc1cc3ccccc3[nH]1)CC2`: the cytotoxicity at 10 µM was -8.42%.

Regarding `CCN(CC)C(=O)c1ccc(NC(=O)CNc2ccc(Br)cc2F)cc1`, the cytotoxicity at 10 µM amounted to 4.52%.

For `O=C1CCC2(CCCN(C(=O)NCc3ccccc3)CC2)N1` (configuration not stated), the cytotoxicity at 10 µM came to 5.23%.

`Cc1cc(Nc2ccc(F)cn2)cc(C2CCN(Cc3ncc[nH]3)C2)n1` (configuration not stated): the cytotoxicity at 10 µM is -8.26%.

As for `CN1CC(=O)N(c2ccccc2)CC12CCN(C(=O)c1cnccn1)C2` (configuration not stated), the cytotoxicity at 10 µM came out at 9.91%.

Regarding `Cc1ncc(C(=O)NCCNc2ccncc2)s1`, the cytotoxicity at 10 µM was 1.72%.

In the case of `Cn1cc(C2CCCN2C(=O)CCCc2ccccn2)cn1` (configuration not stated), the cytotoxicity at 10 µM was -0.222%.

`CCc1nc(C2CCCN2Cc2nc(Cc3ccccc3)no2)no1` (configuration not stated): the cytotoxicity at 10 µM was 3.12%.

Regarding `CCCN1Cc2ccccc2CC1C(=O)NC` (configuration not stated), the cytotoxicity at 10 µM is -5.74%.

For the compound `CCN1C[C@H]2CCN(C(=O)NC3CCCC3)CC[C@H]2S1(=O)=O`, the cytotoxicity at 10 µM was -3.52%.

Turning to `N#Cc1ccc(CNCC2(c3ccccc3)CCOCC2)cc1`, the cytotoxicity at 10 µM stood at 8.78%.

For `COc1nccc(N2CC[C@@H](N3CCCCCC3)[C@H](O)C2)c1C#N`, the cytotoxicity at 10 µM is -152%.

With `CN1CCN2CCN(Cc3ccccc3Cn3cccn3)CC2C1` (configuration not stated), the cytotoxicity at 10 µM is -133%.

Take `COC(=O)c1cccc(C(=O)N2CCCC(n3cncn3)C2)c1` (configuration not stated): the cytotoxicity at 10 µM is -6.48%.

Regarding `CC1CN(C)CCN1C(=O)c1cnn(-c2ccc(Cl)cc2)c1` (configuration not stated), the cytotoxicity at 10 µM was -22.7%.

As for `CN(C)CCn1nc(C2CCN(S(=O)(=O)N(C)C)C2)c2cccnc21` (configuration not stated), the cytotoxicity at 10 µM was -2.15%.

Turning to `Cc1nccn1-c1cc(CNC(=O)c2ccccn2)ccn1`, the cytotoxicity at 10 µM is -11.5%.

In the case of `CNC(=O)c1cc2c(nc1NCC(C)C)CCN(S(C)(=O)=O)CC2`, the cytotoxicity at 10 µM was -161%.

For `CCO[C@@H]1CC[C@H]2[C@H]1OCCN2CC1CCOCC1`, the cytotoxicity at 10 µM amounted to 10.8%.

Consider `CC(C)c1cccc(-n2cc(O)c(C(=O)NCCCn3cccn3)n2)c1`, for which the cytotoxicity at 10 µM was -1.59%.

As for `COc1c(C)cnc(CN2CCCC2c2noc(C3CC3)n2)c1C` (configuration not stated), the cytotoxicity at 10 µM was -0.0422%.

As for `O=c1[nH]nc2c(N3CCC(NC4CCOCC4)CC3)nccn12`, the cytotoxicity at 10 µM was 7.19%.

In the case of `Cc1ccc(S(N)(=O)=O)cc1C(=O)NC1CCCC1`, the cytotoxicity at 10 µM was found to be 1.86%.

In the case of `Cc1nc(C)n(C2CCCN(C(=O)c3ccc(OC(C)C)nc3)C2)n1` (configuration not stated), the cytotoxicity at 10 µM is -5.92%.

Turning to `O=C(c1cc(-n2cnnn2)ccc1Cl)N1CCN(c2ccccc2)CC1`, the cytotoxicity at 10 µM is 11.3%.

Consider `COCc1ccccc1CNc1cc(N2CCCC2CO)ncn1` (configuration not stated), for which the cytotoxicity at 10 µM was -1.81%.

With `CC(=O)NCC(=O)N1CCC2(CC1)NC(=O)CC2c1cnn(C)c1` (configuration not stated), the cytotoxicity at 10 µM is -0.113%.

Regarding `CC(=O)NCCNC(=O)CNC1CCCN(c2ccc(C)nn2)C1` (configuration not stated), the cytotoxicity at 10 µM is 3.47%.

With `O=C1CC[C@@H](CN(Cc2ccncc2)Cc2nc(CC3CC3)no2)N1`, the cytotoxicity at 10 µM was found to be 3.86%.

With `CCN1C[C@H]2CCN(Cc3ccncc3)C(=O)[C@@H]2C1`, the cytotoxicity at 10 µM worked out at 5.53%.

`Cc1cc(C)n(CCNC(=O)c2cc(C3CC3)n[nH]2)n1`: the cytotoxicity at 10 µM amounted to 7.39%.

Consider `O=C(c1ccncn1)N1CCC[C@]2(C[C@H](Oc3ncccc3F)CO2)C1`, for which the cytotoxicity at 10 µM was -0.588%.
